Converted amounts (≈) assume the structure as drawn. The source made the active and inactive calls. The rule behind the calls is not given here. Positions of bridges follow the written chain, without caps; N, C: chain ends. Non-standard residues stand in square brackets, D forms with d. Residues, ends and D or L forms follow the SMILES beside them. *: point of attachment. X1 = CC[C@H](C)CCCCC(=O)*; Dab = NCC[C@H](N)C(=O)O
Legend:
Enterococcus faecalis = assay: Antibacterial activity against Enterococcus faecalis ATCC 29212 assessed as inhibition of bacterial growth measured after 16 hrs by agar plate dilution method; assay type: functional
Staphylococcus aureus [1] = assay: Antibacterial activity against Staphylococcus aureus ATCC 29213 assessed as inhibition of bacterial growth measured after 16 hrs by agar plate dilution method; assay type: functional
How it was run: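 MIC determined by plate dilution against the reference strain; values from at least two independent experiments.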

Staphylococcus aureus [2] = assay: Antibacterial activity against methicillin sensitive Staphylococcus aureus assessed as inhibition of bacterial growth measured after 16 hrs by agar plate dilution method; assay type: functional
How it was run: (§1)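 Clinical MSSA and MRSA strains isolated from local hospitals; MIC determined by plate dilution; data from at least two independent experiments.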

Staphylococcus aureus [3] = assay: Antibacterial activity against methicillin resistant Staphylococcus aureus assessed as inhibition of bacterial growth measured after 16 hrs by agar plate dilution method; assay type: functional; how it was run: as §1
Staphylococcus aureus [4] = assay: Inhibition of Staphylococcus aureus FabH A81V/A111T mutant assessed as bacterial growth inhibition measured after 18 hrs by resazurin dye based broth dilution assay
How it was run: (§2)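 S. aureus strains carrying point mutations in the FabH active site; MIC determined by broth dilution; data from at least two independent experiments.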

Staphylococcus aureus [5] = assay: Inhibition of Staphylococcus aureus FabH A81V mutant assessed as bacterial growth inhibition measured after 18 hrs by resazurin dye based broth dilution assay; how it was run: as §2
Staphylococcus aureus [6] = assay: Antibacterial activity against methicillin resistant Staphylococcus aureus assessed as inhibition of bacterial growth measured after 18 hrs in presence of 10% human serum by resazurin dye based broth dilution assay; assay type: functional
Escherichia coli [7] = assay: Antibacterial activity against Escherichia coli harboring delta tolC mutant assessed as inhibition of bacterial growth measured after 16 hrs by agar plate dilution method; assay type: functional
[8] = Binding affinity to His6-tagged Escherichia coli FabF C163Q mutant expressed in Escherichia coli BL21 (DE3) assessed as binding constant measured after 200 sec by isothermal titration calorimetry
How it was run: (§3)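 Ligands were dissolved in PBS (10 mM, pH 7.4) and titrated into E. coli FabF(C163Q) in the same buffer. Protein was at 12 or 14 μM and ligand at 250 μM. Thermodynamic parameters (ΔH, ΔS, ΔG, Kd, n) were calculated from the heat of binding. Runs were done at least three times; one representative run was used.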

Escherichia coli [9] = assay: Binding affinity to His6-tagged Escherichia coli FabF C163Q mutant expressed in Escherichia coli BL21 (DE3) assessed as stoichiometry ratio measured after 200 sec by isothermal titration calorimetry; how it was run: as §3
Escherichia coli [10] = assay: Binding affinity to His6-tagged Escherichia coli FabF C163Q mutant expressed in Escherichia coli BL21 (DE3) assessed as change in enthalpy measured after 200 sec by isothermal titration calorimetry; how it was run: as §3
Escherichia coli [11] = assay: Binding affinity to His6-tagged Escherichia coli FabF C163Q mutant expressed in Escherichia coli BL21 (DE3) assessed as change in entropy measured after 200 sec by isothermal titration calorimetry; how it was run: as §3
Escherichia coli [12] = assay: Binding affinity to His6-tagged Escherichia coli FabF C163Q mutant expressed in Escherichia coli BL21 (DE3) assessed Gibbs free energy change measured after 200 sec by isothermal titration calorimetry; how it was run: as §3
[13] = target: T1, 3-oxoacyl-[acyl-carrier-protein] synthase 2 (Staphylococcus aureus) (UniProt Q5TKS0); assay: Binding affinity to His6-tagged Staphylococcus aureus FabF expressed in Escherichia coli BL21 (DE3) assessed as decrease in melting temperature at 10 uM by SYPRO orange based differential scanning fluorimetry
T1 sequence (whole entry): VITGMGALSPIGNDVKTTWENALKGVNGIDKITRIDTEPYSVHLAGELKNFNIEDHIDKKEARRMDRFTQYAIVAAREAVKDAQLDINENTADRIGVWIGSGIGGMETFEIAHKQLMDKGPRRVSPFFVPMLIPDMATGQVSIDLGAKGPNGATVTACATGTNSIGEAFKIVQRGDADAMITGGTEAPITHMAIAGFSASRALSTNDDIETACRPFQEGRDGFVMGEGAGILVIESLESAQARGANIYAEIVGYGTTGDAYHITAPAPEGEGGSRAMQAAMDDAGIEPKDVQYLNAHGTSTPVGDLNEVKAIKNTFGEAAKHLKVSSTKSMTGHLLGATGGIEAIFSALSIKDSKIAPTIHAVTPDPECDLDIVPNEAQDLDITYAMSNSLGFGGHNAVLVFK
How it was run: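 S. aureus FabF melting curves were measured by DSF in 20 mM HEPES, 180 mM NaCl, pH 7.5, a buffer selected by screening seven buffers. ΔTm was derived from the melting-temperature shift caused by ligand; n = 4.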

Escherichia coli [14] = assay: Binding affinity to His6-tagged Escherichia coli FabH expressed in Escherichia coli BL21 (DE3) assessed as decrease in melting temperature at 10 uM by SYPRO orange based differential scanning fluorimetry
How it was run: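 Purified E. coli FabH melting curves were recorded with and without ligand by thermal-shift fluorometry in 1.0 M Tris-HCl, pH 6.8, a buffer chosen from seven screened. ΔTm was taken from the Tm shift; n = 4.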

Staphylococcus aureus [15] = assay: Antibacterial activity against methicillin resistant Staphylococcus aureus infected in C57BL/6J mouse model of peritonitis assessed as mouse survival at 10 mg/kg, ip administered at 1 and 5 hrs post infection; assay type: functional, organism-based
How it was run: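 Female C57BL/6J mice infected intraperitoneally with 1.5–2.0 × 10^7 CFU MRSA in 5% w/v hog gastric mucin; n = 5 per group; intraperitoneal treatment at 10 mg/kg at 1 and 5 h post-infection; vancomycin 10 mg/kg as control; survival and kidney bacterial load recorded.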

Staphylococcus aureus [16] = assay: Antibacterial activity against methicillin resistant Staphylococcus aureus infected in C57BL/6J mouse model of peritonitis assessed as mouse survival when infected with 2.5x10^7 CFU bacteria at 10 mg/kg, ip administered at 1 and 5 hrs post infection; assay type: functional, organism-based
How it was run: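 Female C57BL/6J mice given a higher intraperitoneal MRSA inoculum of 2.5 × 10^7 CFU; intraperitoneal treatment at 1 and 5 h post-infection; survival recorded.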

Row | Structure (SMILES) | MIC (Staphylococcus aureus [1]) | MIC (Staphylococcus aureus [2]) | MIC (Staphylococcus aureus [3]) | MIC (Staphylococcus aureus [4]) | MIC (Staphylococcus aureus [5]) | MIC (Escherichia coli [7]) | Activity [13] | Activity (Escherichia coli [14]) | further results
1 | C[C@]12C[C@@]34C=CC(=O)[C@@](C)(CCC(=O)Nc5c(O)ccc(C(=O)O)c5O)[C@@H]3[C@H](C[C@@H]1C4)O2 | 1 µg/mL (≈ 2.27 µM) | 0.5 µg/mL (≈ 1.13 µM) | 1 µg/mL (≈ 2.27 µM) | > 32 µg/mL | > 32 µg/mL | 32 µg/mL (≈ 72.5 µM) | – | – | MIC (Enterococcus faecalis): 2 µg/mL (≈ 4.53 µM); MIC (Staphylococcus aureus [6]): 2 µg/mL; Kd [8]: 17.3 nM; Ratio (Escherichia coli [9]): 1.16; deltaH (Escherichia coli [10]): -2.06 kcal/mol; -TdeltaS (Escherichia coli [11]): -7.95 kcal/mol; deltaG (Escherichia coli [12]): -10 kcal/mol
2 | C=C1C[C@]23C=C(SC4CCCCC4)C(=O)[C@@](C)(CCC(=O)Nc4c(O)ccc(C(=O)O)c4O)[C@@H]2C[C@H]1CC3 | 2 µg/mL (≈ 3.71 µM) | 2 µg/mL (≈ 3.71 µM) | 2 µg/mL (≈ 3.71 µM) | – | – | – | Active | Active | Activity (Staphylococcus aureus [15]): inactive
3 | CC1(C)S[C@@H]2[C@H](NC(=O)[C@H](N)c3ccccc3)C(=O)N2[C@H]1C(=O)O | – | – | – | 32 µg/mL (≈ 91.6 µM) | 16 µg/mL (≈ 45.8 µM) | – | – | – | –
4 | CC[C@H](C)CCCCC(=O)N[C@@H](CCN)C(=O)N[C@H](C(=O)N[C@@H](CCN)C(=O)N[C@H]1CCNC(=O)[C@H]([C@@H](C)O)NC(=O)[C@H](CCN)NC(=O)[C@H](CCN)NC(=O)[C@H](CC(C)C)NC(=O)[C@@H](Cc2ccccc2)NC(=O)[C@H](CCN)NC1=O)[C@@H](C)O (X1-[Dab]T[Dab][Dab][Dab][dF]L[Dab][Dab]T; lactam 4-C) | – | – | – | – | – | 4 µg/mL (≈ 3.32 µM) | – | – | –
5 | C=C1C[C@]23C=C(Sc4ccoc4C)C(=O)[C@@](C)(CCC(=O)Nc4c(O)ccc(C(=O)O)c4O)[C@@H]2CC1CC3 (single isomer, unassigned) | 2 µg/mL (≈ 3.72 µM) | 1 µg/mL (≈ 1.86 µM) | 1 µg/mL (≈ 1.86 µM) | 8 µg/mL (≈ 14.9 µM) | 8 µg/mL (≈ 14.9 µM) | > 32 µg/mL | Active | Active | MIC (Enterococcus faecalis): 2 µg/mL (≈ 3.72 µM); MIC (Staphylococcus aureus [6]): 16 µg/mL; Activity (Staphylococcus aureus [16]): inactive
6 | C=C1C[C@]23C=C(SCCC)C(=O)[C@@](C)(CCC(=O)Nc4c(O)ccc(C(=O)O)c4O)[C@@H]2CC1CC3 (single isomer, unassigned) | 8 µg/mL (≈ 16 µM) | 4 µg/mL (≈ 8.01 µM) | 4 µg/mL (≈ 8.01 µM) | – | – | – | Active | Active | –
7 | C=C1C[C@]23C=C(Sc4ccccn4)C(=O)[C@@](C)(CCC(=O)Nc4c(O)ccc(C(=O)O)c4O)[C@@H]2CC1CC3 (single isomer, unassigned) | 4 µg/mL (≈ 7.48 µM) | 2 µg/mL (≈ 3.74 µM) | 2 µg/mL (≈ 3.74 µM) | – | – | – | Active | Active | –
8 | C=C1C[C@]23C=C(Sc4ccc(I)cc4)C(=O)[C@@](C)(CCC(=O)Nc4c(O)ccc(C(=O)O)c4O)[C@@H]2CC1CC3 (single isomer, unassigned) | 8 µg/mL (≈ 12.1 µM) | 4 µg/mL (≈ 6.06 µM) | 4 µg/mL (≈ 6.06 µM) | – | – | – | Active | Active | –
9 | C=C1C[C@]23C=C(SC(C)(C)C)C(=O)[C@@](C)(CCC(=O)Nc4c(O)ccc(C(=O)O)c4O)[C@@H]2CC1CC3 (single isomer, unassigned) | 16 µg/mL (≈ 31.1 µM) | 8 µg/mL (≈ 15.6 µM) | 8 µg/mL (≈ 15.6 µM) | – | – | – | Active | Active | –
